The source of these data is article PMC6333999 (Cancer Research and Treatment : Official Journal of Korean …, 2018).

For assay [1], the system named is p38α. The conditions noted are these: background statement, no reference given; cited from earlier work.
Assay [2] has as its system p38α. The assay is described as follows: SPR binding of peptide with p38α. The conditions noted are these: BIAcore 3000, p38α on Ni-NTA chip, peptide in HBS-EP buffer. Put shortly:
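Pure p38α protein captured on an Ni-NTA chip. Test peptide in HBS-EP buffer injected at 0.23, 0.46 and 0.77 mM. Sensorgrams recorded, and association (KA) and dissociation (KD) constants fitted from them.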
(In SPR one partner is held on a chip, and binding of the other changes the refractive index at the surface.)

The test system of assay [3] is p38δ. The assay is described as follows: Percentage inhibition assay by ELISA. It is filed as biochemical. Put shortly:
(§1)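 Added to ATF-2-coated plates, 1 h at 37°C. Anti-phospho-ATF-2 1:400, then AP anti-rabbit IgG 1:4,000, each 1 h at 37°C. pNPP (pH 8.1) 90 min, NaOH stop, A405. Enzyme without peptide taken as 100% activity for % inhibition.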

In assay [4] the test system is p38α. The assay is described as follows: Percentage inhibition assay by ELISA. As to conditions: ATF-2 substrate, same experiment as p38δ. The format is biochemical. Summed up:
as §1
In general terms: ELISA stands for enzyme-linked immunosorbent assay.

Assay [5] has as its target T1, recombinant GST-tag p38δ protein (UniProt O15264).
T1 sequence: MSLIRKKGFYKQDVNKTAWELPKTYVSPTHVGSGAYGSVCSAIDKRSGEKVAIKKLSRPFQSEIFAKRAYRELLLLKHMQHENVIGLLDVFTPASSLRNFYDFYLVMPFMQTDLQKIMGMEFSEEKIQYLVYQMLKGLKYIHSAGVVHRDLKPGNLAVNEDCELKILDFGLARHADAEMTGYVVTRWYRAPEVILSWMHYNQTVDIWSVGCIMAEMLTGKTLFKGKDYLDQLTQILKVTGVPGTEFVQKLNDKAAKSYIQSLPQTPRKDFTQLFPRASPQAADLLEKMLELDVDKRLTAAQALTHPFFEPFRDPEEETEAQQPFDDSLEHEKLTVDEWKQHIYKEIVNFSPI
The assay is described as follows: SPR.

Turning to `C[S+]([O-])c1ccc(-c2nc(-c3ccncc3)c(-c3ccc(F)cc3)[nH]2)cc1` (stereo not drawn) [SB203580], the “specificity for p38α” value in assay [1] is “very specific p38α inhibitor”.

In the case of WFYH, the “binding to p38α” value in assay [2] was “no binding was observed”. Moreover, the “percentage inhibition of p38δ” value in assay [3] (75 μM peptide, ELISA, ATF-2 substrate, 100 μM ATP, pH 7.5, 37°C, 1 hour, 405 nm) was found to be 77%. Besides, the “phosphorylation of ATF-2 by p38δ” value in assay [3] (kinetic assays, pure p38δ protein incubated with peptide) is “reduction in phosphorylation of ATF-2”. Besides, the “inhibition of p38α” value in assay [4] is “no inhibition”.

In general, Kd refers to the free concentration of one partner at which half of the binding sites on the other are occupied at equilibrium, for simple one-to-one binding. For WFYH [WFYH tetrapeptide], in assay [5], the Kd worked out at 0.704 nM.
